Measured values from ChEMBL document CHEMBL1926528, “Formulating a new basis for the treatment against botulinum neurotoxin intoxication: 3,4-Diaminopyridine prodrug design and characterization” (Bioorg Med Chem, 2011).

How the values were obtained:
Butyrylcholinesterase [1] = molecular target: T1, Butyrylcholinesterase (Equus caballus, UniProt Q9N1N9); assay: Inhibition of equine serum BChE using butyrylthiocholine iodide as a substrate by spectrophotometric Ellman's assay
Procedure, shortened: (§1)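 Ellman method at 37°C in 100 mM sodium phosphate pH 8.0 with 360 µM DTNB. Substrate was 100 µM acetylthiocholine iodide for eel AChE or butyrylthiocholine iodide for equine BChE, each reconstituted in 1% gelatin buffer. Prodrug ranged 500 µM to 2 µM. Reaction started with 0.5 U enzyme; linear rates read at 412 nm. IC50 and Ki came from non-linear regression, with Ki from varied inhibitor and substrate concentrations.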

Acetylcholinesterase [2] = molecular target: T2, Acetylcholinesterase (Electrophorus electricus, UniProt O42275); assay: Inhibition of Electrophorus electricus Type V-S acetylcholinesterase using […] as substrate by spectrophotometric Ellman's assay; procedure, shortened: as §1
Acetylcholinesterase [3] = molecular target: T2, Acetylcholinesterase; assay: Prodrug activation assessed as Electrophorus electricus Type V-S acetylcholinesterase mediated 3,4-diaminopyridine release measured 3 hrs post enzymatic hydrolysis by reverse phase HPLC
Procedure, shortened: (§2)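 Prodrug at 500 µM was incubated with 1.0 U eel AChE or equine BChE in 100 mM sodium phosphate pH 8.0 for 3 h at 37°C. Reaction was quenched with glacial acetic acid. Released 3,4-DAP was measured by C18 reverse-phase HPLC (TFA water/acetonitrile gradient, 254 and 320 nm) and quantified from peak area against authentic standards.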

Butyrylcholinesterase [4] = molecular target: T1, Butyrylcholinesterase; assay: Prodrug activation assessed as equine serum BChE-mediated 3,4-diaminopyridine release measured 3 hrs post enzymatic hydrolysis by reverse phase HPLC; conditions: horse; procedure, shortened: as §2
Serum = assay: Half life mouse serum by reverse phase HPLC; type: ADME, cell-free
Procedure, shortened: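 15 µl of 10 mM prodrug stock went into 85 µL mouse serum from clotted blood, pre-warmed to 37°C. Samples were taken at 0–120 min and extracted with cold acetonitrile; proteins were removed by centrifugation. Breakdown product 3,4-DAP was followed by reverse-phase HPLC. Half-life was calculated from 1-hour endpoint samples.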

[5] = Half life in iv dosed mouse; type: ADME, organism-based; conditions: in vivo

T2 sequence (O42275 whole entry): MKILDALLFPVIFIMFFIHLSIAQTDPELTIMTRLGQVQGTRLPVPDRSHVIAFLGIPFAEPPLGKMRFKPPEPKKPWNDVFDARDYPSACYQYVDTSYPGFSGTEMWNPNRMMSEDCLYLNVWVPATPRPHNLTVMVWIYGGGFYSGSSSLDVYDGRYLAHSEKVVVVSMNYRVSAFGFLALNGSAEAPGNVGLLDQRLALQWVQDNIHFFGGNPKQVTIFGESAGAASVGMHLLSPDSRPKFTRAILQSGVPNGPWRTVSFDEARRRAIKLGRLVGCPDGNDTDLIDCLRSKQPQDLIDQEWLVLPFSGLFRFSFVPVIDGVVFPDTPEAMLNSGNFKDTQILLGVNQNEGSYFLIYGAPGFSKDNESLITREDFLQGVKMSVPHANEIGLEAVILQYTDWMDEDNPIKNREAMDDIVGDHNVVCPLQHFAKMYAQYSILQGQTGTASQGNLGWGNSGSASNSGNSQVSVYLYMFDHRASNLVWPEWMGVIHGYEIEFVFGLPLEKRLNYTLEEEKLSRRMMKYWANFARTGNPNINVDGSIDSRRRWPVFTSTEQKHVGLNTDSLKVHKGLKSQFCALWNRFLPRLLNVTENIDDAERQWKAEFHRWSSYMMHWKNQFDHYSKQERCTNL
T1 sequence (Q9N1N9 whole entry): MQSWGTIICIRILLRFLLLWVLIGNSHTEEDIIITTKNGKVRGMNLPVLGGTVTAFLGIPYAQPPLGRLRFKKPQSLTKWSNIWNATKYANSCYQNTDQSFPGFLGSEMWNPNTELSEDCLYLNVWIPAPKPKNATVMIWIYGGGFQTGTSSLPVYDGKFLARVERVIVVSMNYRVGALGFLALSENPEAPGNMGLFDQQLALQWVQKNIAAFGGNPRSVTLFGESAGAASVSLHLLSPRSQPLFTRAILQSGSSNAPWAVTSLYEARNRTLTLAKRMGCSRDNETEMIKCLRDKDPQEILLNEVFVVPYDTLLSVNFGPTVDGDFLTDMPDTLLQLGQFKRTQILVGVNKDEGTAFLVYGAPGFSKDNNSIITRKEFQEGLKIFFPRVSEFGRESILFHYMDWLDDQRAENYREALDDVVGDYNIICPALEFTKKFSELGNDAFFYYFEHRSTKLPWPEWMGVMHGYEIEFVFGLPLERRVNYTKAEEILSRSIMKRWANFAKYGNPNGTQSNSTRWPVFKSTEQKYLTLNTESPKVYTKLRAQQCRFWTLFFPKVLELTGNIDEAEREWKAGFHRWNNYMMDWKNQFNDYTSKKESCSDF

Row | Compound | IC50 (Butyrylcholinesterase [1]) [µM] | Ki (Butyrylcholinesterase [1]) [µM] | IC50 (Acetylcholinesterase [2]) [µM] | Ki (Acetylcholinesterase [2]) [µM] | Drug metabolism (Acetylcholinesterase [3]) [µM] | Drug metabolism (Butyrylcholinesterase [4]) [µM] | t1/2 (Serum) [min] | half-life [5] [min]
1 | CCCC(=O)Oc1ccc(COC(=O)Nc2ccncc2N)cc1 | 111 | 14.4 | 48.8 | 12.1 | 10 | 71 |  | 
2 | COc1cccc(C(=O)Oc2ccc(COC(=O)Nc3ccncc3N)cc2)c1 | 61.7 |  | 163 |  | 2 | 0 |  | 
3 | CC(=O)Nc1ccncc1NC(C)=O | 404 |  | 34.2 |  | 0 | 0 |  | 
4 | CC(C)C(=O)OCCOC(=O)Nc1ccncc1N | 61.9 | > 500 | 25.9 | > 500 | 0 | 4 |  | 
5 | CC(C)CC(=O)Oc1ccc(COC(=O)Nc2ccncc2N)cc1 | 87.7 | 38.4 | 11.9 | 55.4 | 12 | 83 |  | 
6 | CCC(=O)Oc1ccc(COC(=O)Nc2ccncc2N)cc1 | 129 | 25 | 5.2 | 5.7 | 145 | 82 | 1.2 | 
7 | CC(C)C(=O)Oc1ccc(COC(=O)Nc2ccncc2N)cc1 | 122 | 42 | 8.5 | 3.9 | 105 | 82 | 1.9 | 
8 | C#CC[n+]1ccc(N)c(N)c1 |  |  |  |  |  |  |  | 72
9 | Nc1cnccc1NC(=O)C1CCCC1 | > 500 |  | > 500 |  | 4 | 8 |  | 
10 | CC(C)OC(=O)CCC(=O)Nc1ccncc1N | 97.4 | 62 | 88.3 | 3.2 | 3.4 | 5.8 | 165 | 
11 | COC(=O)Nc1ccncc1NC(=O)OC | 417 | > 500 | 36.3 | > 500 | 0 | 0 |  | 
12 | Nc1cnccc1NC(=O)OCc1ccc(OC(=O)Cc2ccccc2)cc1 | 32.2 | 30.7 | 136 |  | 0 | 0 |  | 
13 | Nc1cnccc1NC(=O)OCc1ccc(OC(=O)C2CCCC2)cc1 | 77.5 | 37.2 | 11.6 | 6.8 | 34 | 79 |  | 
14 | Nc1cnccc1NC(=O)c1ccccc1 | > 500 |  | > 500 |  | 0 | 0 |  | 
15 | Nc1cncc(N)c1N |  |  |  |  |  |  |  | 18.6
16 | CC(=O)Nc1ccncc1N | > 500 | 173 | 61.3 | 32.5 | 0 | 0 |  | 
17 | CC(=O)Oc1ccc(COC(=O)Nc2ccncc2N)cc1 | 10.6 | 1.6 | 49.4 | 10.9 | 0 | 0 |  | 
18 | COC(=O)Nc1cnccc1N | > 500 |  | > 500 |  | 0 | 0 |  | 
19 | Nc1cnccc1NC(=O)OCc1ccc(OC(=O)c2ccccc2)cc1 | 392 |  | 167 |  | 1 | 0 |  | 
20 | CC(C)C(=O)OCc1ccccc1COC(=O)Nc1ccncc1N | > 500 |  | 496 |  | 29 | 5 |  | 
21 | COC(=O)Nc1ccncc1N | 491 |  | 45.6 |  | 0 | 0 |  | 
